ChEMBL document CHEMBL2375356, “Design, synthesis and biological evaluation of new classes of thieno[3,2-d]pyrimidinone and thieno[1,2,3]triazine as inhibitor of vascular endothelial growth factor receptor-2 (VEGFR-2)” (Eur J Med Chem, 2013)
Active and inactive are the calls of the source. The calls are words filed in the database; no cut-off is given here.

What was measured:
[1] = molecular target: T1, Vascular endothelial growth factor receptor 2 (Homo sapiens, UniProt P35968); test: Inhibition of human recombinant VEGFR2
T1 sequence (P35968 whole entry): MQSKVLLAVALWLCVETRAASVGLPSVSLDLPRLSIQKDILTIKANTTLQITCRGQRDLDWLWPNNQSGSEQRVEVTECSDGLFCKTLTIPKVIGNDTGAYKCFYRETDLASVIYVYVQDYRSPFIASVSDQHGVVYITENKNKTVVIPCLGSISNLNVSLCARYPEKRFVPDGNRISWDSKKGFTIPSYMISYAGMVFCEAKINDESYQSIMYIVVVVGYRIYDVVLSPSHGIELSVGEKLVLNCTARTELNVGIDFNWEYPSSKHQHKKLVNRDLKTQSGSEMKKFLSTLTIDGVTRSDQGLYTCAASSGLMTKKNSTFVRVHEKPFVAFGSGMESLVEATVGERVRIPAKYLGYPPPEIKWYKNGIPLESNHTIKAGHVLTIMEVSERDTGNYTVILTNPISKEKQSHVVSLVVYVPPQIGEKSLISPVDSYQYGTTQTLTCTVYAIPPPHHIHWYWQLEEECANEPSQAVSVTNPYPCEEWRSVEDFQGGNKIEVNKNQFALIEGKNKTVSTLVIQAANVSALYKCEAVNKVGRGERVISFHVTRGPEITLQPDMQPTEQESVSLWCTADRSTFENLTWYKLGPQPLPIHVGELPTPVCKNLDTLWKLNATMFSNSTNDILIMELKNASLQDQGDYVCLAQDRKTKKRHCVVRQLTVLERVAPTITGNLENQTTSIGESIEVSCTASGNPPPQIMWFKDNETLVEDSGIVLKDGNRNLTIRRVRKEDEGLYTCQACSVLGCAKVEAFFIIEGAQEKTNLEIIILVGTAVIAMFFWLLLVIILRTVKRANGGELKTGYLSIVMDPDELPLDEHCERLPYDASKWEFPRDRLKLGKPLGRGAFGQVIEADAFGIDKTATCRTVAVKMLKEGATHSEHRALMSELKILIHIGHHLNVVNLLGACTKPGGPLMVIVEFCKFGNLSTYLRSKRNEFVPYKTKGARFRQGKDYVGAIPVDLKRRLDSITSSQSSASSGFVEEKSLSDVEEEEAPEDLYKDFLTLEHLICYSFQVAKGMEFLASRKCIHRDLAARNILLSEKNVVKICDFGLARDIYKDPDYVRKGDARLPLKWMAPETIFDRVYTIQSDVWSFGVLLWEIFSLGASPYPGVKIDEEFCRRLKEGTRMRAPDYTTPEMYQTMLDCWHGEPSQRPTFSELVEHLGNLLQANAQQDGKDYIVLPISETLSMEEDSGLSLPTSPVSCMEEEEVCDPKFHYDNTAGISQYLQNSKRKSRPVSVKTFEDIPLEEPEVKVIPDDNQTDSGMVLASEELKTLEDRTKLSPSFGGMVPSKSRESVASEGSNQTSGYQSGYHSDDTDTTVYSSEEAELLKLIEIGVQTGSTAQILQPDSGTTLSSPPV

[2] = molecular target: T2, Ephrin type-A receptor 6 (Homo sapiens) (UniProt Q9UF33); test: Inhibition of EPHA6 phosphorylation in growth factor-stimulated HUVEC at 3 uM after 24 hrs
T2 sequence (whole entry): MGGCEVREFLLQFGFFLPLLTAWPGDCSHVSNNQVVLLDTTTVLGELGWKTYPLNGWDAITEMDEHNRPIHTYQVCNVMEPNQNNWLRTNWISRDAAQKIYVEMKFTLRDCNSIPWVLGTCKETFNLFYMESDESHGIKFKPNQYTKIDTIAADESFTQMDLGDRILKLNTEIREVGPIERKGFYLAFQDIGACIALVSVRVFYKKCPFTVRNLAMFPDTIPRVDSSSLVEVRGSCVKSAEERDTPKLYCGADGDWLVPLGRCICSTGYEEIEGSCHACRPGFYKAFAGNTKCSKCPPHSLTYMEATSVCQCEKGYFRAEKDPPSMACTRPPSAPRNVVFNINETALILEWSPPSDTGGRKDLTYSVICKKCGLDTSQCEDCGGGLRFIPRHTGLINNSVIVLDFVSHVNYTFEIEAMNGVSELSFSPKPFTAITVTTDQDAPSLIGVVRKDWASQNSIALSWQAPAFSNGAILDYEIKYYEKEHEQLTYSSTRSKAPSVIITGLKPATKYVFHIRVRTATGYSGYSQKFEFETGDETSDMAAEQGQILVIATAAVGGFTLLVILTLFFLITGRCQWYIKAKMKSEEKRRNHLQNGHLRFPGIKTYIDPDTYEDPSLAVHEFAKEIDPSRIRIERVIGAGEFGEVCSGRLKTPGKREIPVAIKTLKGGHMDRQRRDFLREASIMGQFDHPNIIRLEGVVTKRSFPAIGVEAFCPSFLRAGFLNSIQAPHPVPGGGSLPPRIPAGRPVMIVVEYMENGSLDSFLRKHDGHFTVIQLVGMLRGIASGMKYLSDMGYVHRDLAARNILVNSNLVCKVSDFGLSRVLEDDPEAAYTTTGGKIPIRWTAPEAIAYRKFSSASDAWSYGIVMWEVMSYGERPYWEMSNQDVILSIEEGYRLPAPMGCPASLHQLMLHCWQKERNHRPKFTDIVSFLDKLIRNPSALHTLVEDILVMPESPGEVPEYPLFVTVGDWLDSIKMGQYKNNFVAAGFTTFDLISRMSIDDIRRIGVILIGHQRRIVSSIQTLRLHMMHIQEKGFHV

[3] = molecular target: Tyrosine-protein kinase transmembrane receptor ROR2 (Homo sapiens) (UniProt Q01974); test: Inhibition of ROR2 phosphorylation in growth factor-stimulated HUVEC at 3 uM after 24 hrs
[4] = molecular target: Tyrosine-protein kinase receptor Tie-1 (Homo sapiens) (UniProt P35590); test: Inhibition of TIE-1 phosphorylation in growth factor-stimulated HUVEC at 3 uM after 24 hrs
Chain of Tyrosine-protein kinase receptor Tie-1 (Homo sapiens) (P35590 whole entry): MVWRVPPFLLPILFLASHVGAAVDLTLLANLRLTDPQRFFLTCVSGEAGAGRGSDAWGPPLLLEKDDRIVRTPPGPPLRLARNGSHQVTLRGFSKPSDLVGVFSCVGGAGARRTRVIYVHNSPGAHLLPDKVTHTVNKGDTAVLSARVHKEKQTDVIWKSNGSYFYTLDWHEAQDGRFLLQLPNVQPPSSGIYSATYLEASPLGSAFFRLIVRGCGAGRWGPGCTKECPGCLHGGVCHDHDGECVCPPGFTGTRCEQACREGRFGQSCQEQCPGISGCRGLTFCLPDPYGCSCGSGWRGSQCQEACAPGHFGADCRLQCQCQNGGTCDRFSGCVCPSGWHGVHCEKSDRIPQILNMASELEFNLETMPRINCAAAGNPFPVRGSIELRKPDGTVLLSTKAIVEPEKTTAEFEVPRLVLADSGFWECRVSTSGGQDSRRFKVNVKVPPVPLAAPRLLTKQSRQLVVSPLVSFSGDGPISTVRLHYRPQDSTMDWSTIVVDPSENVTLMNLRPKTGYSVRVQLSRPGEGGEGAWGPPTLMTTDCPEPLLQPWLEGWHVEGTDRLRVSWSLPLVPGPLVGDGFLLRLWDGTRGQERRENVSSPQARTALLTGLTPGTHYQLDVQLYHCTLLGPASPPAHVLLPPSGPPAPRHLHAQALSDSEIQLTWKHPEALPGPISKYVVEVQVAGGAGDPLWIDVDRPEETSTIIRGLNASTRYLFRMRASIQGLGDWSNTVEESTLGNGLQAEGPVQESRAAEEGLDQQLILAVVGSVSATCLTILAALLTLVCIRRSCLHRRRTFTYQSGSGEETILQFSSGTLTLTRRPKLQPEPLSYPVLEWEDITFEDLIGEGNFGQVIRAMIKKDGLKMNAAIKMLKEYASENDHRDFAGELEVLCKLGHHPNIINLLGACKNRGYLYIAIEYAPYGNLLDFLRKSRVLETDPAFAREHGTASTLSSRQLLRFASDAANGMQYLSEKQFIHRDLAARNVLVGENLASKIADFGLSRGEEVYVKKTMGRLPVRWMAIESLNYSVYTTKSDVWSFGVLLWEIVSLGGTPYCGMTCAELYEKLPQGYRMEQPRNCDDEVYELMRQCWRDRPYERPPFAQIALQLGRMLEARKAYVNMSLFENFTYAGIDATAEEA

[5] = molecular target: Tyrosine-protein kinase receptor UFO (Homo sapiens) (UniProt P30530); test: Inhibition of AXL phosphorylation in growth factor-stimulated HUVEC at 3 uM after 24 hrs
Chain of Tyrosine-protein kinase receptor UFO (Homo sapiens) (P30530 whole entry): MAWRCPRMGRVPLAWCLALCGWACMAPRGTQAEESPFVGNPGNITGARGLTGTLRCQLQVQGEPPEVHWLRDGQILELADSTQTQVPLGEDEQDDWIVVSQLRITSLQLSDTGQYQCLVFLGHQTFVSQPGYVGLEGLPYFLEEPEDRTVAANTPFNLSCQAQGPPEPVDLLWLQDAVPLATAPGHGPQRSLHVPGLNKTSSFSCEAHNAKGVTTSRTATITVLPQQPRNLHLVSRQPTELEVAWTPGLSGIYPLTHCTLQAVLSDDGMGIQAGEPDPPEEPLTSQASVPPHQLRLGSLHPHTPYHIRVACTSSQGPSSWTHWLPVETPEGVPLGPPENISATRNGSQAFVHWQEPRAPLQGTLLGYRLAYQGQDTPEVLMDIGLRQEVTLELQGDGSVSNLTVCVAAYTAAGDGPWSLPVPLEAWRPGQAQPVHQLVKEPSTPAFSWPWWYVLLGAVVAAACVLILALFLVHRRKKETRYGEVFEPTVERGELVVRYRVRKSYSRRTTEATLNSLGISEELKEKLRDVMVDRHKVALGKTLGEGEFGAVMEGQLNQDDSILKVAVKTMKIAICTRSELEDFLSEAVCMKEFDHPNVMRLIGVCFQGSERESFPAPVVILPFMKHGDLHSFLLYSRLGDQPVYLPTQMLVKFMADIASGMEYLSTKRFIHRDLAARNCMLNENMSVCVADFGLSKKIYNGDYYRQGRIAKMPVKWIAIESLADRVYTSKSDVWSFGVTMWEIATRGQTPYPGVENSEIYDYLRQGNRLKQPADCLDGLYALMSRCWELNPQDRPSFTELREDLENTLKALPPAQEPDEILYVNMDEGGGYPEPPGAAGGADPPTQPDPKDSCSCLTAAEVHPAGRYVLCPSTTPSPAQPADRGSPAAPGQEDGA

[6] = molecular target: T3, Tyrosine-protein kinase receptor TYRO3 (Homo sapiens) (UniProt Q06418); test: Inhibition of DTK phosphorylation in growth factor-stimulated HUVEC at 3 uM after 24 hrs
T3 sequence (whole entry): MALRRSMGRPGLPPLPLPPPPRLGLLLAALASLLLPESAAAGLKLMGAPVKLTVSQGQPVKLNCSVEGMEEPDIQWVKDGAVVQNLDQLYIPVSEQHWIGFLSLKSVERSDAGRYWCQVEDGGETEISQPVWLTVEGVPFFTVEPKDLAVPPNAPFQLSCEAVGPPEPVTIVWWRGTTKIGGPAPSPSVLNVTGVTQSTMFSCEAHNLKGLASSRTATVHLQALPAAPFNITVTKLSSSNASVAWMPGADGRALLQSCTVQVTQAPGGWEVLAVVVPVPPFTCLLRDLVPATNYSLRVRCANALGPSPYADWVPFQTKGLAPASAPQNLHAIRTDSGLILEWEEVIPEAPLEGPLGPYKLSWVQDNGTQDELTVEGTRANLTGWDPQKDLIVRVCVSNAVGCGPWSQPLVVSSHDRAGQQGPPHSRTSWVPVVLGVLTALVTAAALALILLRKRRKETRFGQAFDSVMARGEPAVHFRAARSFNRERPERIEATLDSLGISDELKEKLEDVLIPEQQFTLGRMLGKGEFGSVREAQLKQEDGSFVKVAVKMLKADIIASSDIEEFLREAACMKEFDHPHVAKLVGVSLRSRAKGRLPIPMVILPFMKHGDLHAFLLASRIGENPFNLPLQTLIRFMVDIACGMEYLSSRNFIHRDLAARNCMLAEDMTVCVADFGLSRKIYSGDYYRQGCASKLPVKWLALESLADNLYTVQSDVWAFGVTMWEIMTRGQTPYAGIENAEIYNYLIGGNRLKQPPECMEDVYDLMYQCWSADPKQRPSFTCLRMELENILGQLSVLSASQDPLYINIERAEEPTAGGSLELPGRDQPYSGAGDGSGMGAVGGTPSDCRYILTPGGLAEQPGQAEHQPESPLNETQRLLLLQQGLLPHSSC

[7] = molecular target: Epidermal growth factor receptor (Homo sapiens) (UniProt P00533); test: Inhibition of EGFR phosphorylation in growth factor-stimulated HUVEC at 3 uM after 24 hrs
[8] = molecular target: T1, Vascular endothelial growth factor receptor 2; test: Inhibition of VEGFR2 phosphorylation in growth factor-stimulated HUVEC at 3 uM after 24 hrs
[9] = molecular target: Vascular endothelial growth factor receptor 1 (Homo sapiens) (UniProt P17948); test: Inhibition of VEGFR1 phosphorylation in growth factor-stimulated HUVEC at 3 uM after 24 hrs
Chain of Vascular endothelial growth factor receptor 1 (Homo sapiens) (P17948 whole entry): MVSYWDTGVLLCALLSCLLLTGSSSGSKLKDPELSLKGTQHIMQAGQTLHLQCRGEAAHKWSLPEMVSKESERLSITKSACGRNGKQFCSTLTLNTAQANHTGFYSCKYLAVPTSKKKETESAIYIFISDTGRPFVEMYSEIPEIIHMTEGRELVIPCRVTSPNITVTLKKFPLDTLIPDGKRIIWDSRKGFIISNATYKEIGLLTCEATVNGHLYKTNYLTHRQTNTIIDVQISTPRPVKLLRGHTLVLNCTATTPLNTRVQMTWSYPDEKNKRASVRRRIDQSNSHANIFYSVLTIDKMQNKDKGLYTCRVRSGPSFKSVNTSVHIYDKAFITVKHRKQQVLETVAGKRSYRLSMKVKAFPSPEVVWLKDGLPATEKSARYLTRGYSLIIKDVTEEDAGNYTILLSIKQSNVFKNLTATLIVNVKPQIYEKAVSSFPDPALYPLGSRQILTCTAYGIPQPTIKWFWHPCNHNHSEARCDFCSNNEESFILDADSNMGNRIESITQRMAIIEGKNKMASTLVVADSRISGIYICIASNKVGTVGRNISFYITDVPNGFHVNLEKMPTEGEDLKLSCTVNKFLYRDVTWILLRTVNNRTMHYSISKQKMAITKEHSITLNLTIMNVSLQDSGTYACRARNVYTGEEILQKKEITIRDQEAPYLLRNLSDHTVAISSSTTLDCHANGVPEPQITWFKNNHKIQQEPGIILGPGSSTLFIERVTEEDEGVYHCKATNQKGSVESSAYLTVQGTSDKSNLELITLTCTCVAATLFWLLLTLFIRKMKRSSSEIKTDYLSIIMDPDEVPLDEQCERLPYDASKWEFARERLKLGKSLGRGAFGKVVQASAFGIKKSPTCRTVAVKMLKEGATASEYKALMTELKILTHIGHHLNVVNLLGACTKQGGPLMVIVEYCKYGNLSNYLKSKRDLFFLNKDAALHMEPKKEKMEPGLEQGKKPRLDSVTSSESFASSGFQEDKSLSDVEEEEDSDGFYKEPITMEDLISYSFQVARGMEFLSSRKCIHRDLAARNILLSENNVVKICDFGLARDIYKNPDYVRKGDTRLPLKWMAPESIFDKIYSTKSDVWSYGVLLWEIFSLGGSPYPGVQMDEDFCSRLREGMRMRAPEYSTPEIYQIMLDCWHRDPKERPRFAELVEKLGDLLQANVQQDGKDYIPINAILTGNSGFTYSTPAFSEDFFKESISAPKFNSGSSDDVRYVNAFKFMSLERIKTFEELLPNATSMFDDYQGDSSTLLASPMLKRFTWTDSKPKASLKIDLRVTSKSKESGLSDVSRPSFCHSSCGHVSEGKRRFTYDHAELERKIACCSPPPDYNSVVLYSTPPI

[10] = molecular target: Vascular endothelial growth factor receptor 1 (Homo sapiens) (UniProt P17948); test: Inhibition of VEGFR1 phosphorylation in growth factor-stimulated HUVEC
[11] = test system: HUVEC; test: cells; conditions: Homo sapiens, 24 h
[12] = test system: HUVEC; test: Cytotoxicity against HUVEC assessed as decrease in cell viability at 1 to 100 uM after 24 hrs by Hoechst 33258 staining method; format: cell-based; conditions: human
In short: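 HUVEC seeded at 20,000 cells/cm²; after 24 h, treated with test agent (0–100 µM) in RPMI 1640 + 2% FCS for 24 h. Cells lysed by freezing at −80 °C, lysates incubated with Hoechst 33258 for 1 h with agitation. Fluorescence read at ex 360/em 460 nm; expressed as % variation vs untreated; mean ± SD, n = 3 in triplicate.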

[13] = test system: HUVEC; test: Cytostatic activity against HUVEC assessed as decrease in metabolic activity after 24 hrs by MTT assay; format: ADME, cell-based, Homo sapiens
In short: (§1)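 Primary HUVEC (passage ≤5) seeded at 20,000 cells/cm² in complete medium; after 24 h, exposed to test agent (0–100 µM) in RPMI 1640 + 2% heat-inactivated FCS for 24 h. MTT 0.4 mg/mL, 37 °C for 3 h; formazan dissolved in DMSO, absorbance read at 570/630 nm. Expressed as % variation vs untreated medium; mean ± SD, n = 3 in triplicate.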

[14] = test system: HUVEC; test: Cytostatic activity against HUVEC assessed as decrease in metabolic activity at 100 uM after 24 hrs by MTT assay relative to control; format: ADME, cell-based; design: scale not given: the % may be the effect or the level left; conditions: human; in short: as §1
[15] = test system: HUVEC; test: Cytostatic activity against HUVEC assessed as decrease in metabolic activity at 1.5 uM after 24 hrs by MTT assay relative to control; format: ADME, cell-based; design: scale not given: the % may be the effect or the level left; conditions: human; in short: as §1

O=c1[nH]c(CN2CCCCC2)nc2cc(-c3cn(Cc4ccccc4)c4ccccc34)sc12 [listing 1 of 2 here]
IC50 [1]: 2.25 µM

O=c1[nH]c(CN2CCCCC2)nc2cc(-c3cn(Cc4ccccc4)c4ccccc34)sc12 [listing 2 of 2 here]
inhibition [2]: Active
inhibition [3]: Active
inhibition [4]: Active
inhibition [5]: Active
inhibition [6]: Active
inhibition [7]: Active
inhibition [8]: Active
inhibition [9]: Active

CCN(CC)CCNC(=O)c1c(C)[nH]c(/C=C2\C(=O)Nc3ccc(F)cc32)c1C [SUNITINIB]
inhibition [10]: Active
EC50 [11]: 0.645 µM

O=C(O)C(O)C(O)C(=O)O.O=c1[nH]c(CN2CCCCC2)nc2cc(-c3cn(Cc4ccccc4)c4ccccc34)sc12
Activity [12]: Non-toxic
EC50 ([13]; Homo sapiens, HUVEC): 12 µM
Activity ([13]; human, huvec): Dose-dependent effect
Activity [14]: 51%
Activity [15]: 9%
EC50 [11]: 0.031 µM
